Experimental data from ChEMBL document CHEMBL1782055, “2,3-dideoxy hex-2-enopyranosid-4-uloses as promising new anti-tubercular agents: design, synthesis, biological evaluation and SAR studies” (Eur J Med Chem, 2011).

What was measured:
Type in all cases: functional
[1] = test system: Mycobacterium tuberculosis; experiment: Antitubercular activity against rifampin and isoniazid-resistant Mycobacterium tuberculosis TB-1678/05 after 24 hrs by BACTEC radiometric susceptibility assay; conditions: TB-1678/05, 24 h
In short: (§1)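 BACTEC radiometric assay in 7H12 (12B) medium with 14C-palmitic acid as substrate; 14CO2 output read daily as Growth Index (GI) at 37 °C ± 1 °C. H37Rv inoculum grown in 12B vial to GI around 300. Compounds dissolved in DMSO. Control vial held 1:100 diluted bacterial suspension. Reading continued until control GI reached 30 or more. Daily change in GI compared with control to set susceptibility and MIC.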

[2] = test system: Mycobacterium tuberculosis; experiment: Antitubercular activity against isoniazid-resistant Mycobacterium tuberculosis 433 after 24 hrs by BACTEC radiometric susceptibility assay; conditions: Mycobacterium tuberculosis, 433, 24 h; in short: as §1
[3] = test system: Mycobacterium tuberculosis; experiment: Antitubercular activity against ethambutol-resistant Mycobacterium tuberculosis TB-2506/06 after 24 hrs by BACTEC radiometric susceptibility assay; conditions: TB-2506/06, 24 h; in short: as §1
[4] = test system: Mycobacterium tuberculosis; experiment: Antitubercular activity against rifampin and isoniazid-resistant Mycobacterium tuberculosis 2643 after 24 hrs by BACTEC radiometric susceptibility assay; conditions: Mycobacterium tuberculosis, 2643, 24 h; in short: as §1

Measured: MIC

CC(C)CCO[C@@H]1C=CC(=O)[C@@H](COC(=O)C(C)(C)C)O1
1.56 µg/mL: all assays above
